These results are taken from ChEMBL document CHEMBL4680371, “Design and Structure-Activity Relationship of a Potent Furin Inhibitor Derived from Influenza Hemagglutinin” (ACS Med Chem Lett, 2021).

Usually Ki stands for the equilibrium dissociation constant of an inhibitor or competing ligand from its target.

Where a SMILES comes first, the peptide text is derived from it. [ ]: non-standard residue; d: D form. Abu = CC[C@H](N)C(=O)O

The target of this test is Furin (Homo sapiens, UniProt P09958). The experiment in a line: Inhibition of recombinant soluble human furin using pyroGlu-Arg-Thr-Lys-Arg-methyl-coumaryl-7-amide as substrate measured after 1 hr. In outline: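 Soluble human recombinant furin was tested in a competitive kinetic assay. Ki is reported as the mean ± SD of at least two independent experiments.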
Sequence of Furin (P09958 whole entry): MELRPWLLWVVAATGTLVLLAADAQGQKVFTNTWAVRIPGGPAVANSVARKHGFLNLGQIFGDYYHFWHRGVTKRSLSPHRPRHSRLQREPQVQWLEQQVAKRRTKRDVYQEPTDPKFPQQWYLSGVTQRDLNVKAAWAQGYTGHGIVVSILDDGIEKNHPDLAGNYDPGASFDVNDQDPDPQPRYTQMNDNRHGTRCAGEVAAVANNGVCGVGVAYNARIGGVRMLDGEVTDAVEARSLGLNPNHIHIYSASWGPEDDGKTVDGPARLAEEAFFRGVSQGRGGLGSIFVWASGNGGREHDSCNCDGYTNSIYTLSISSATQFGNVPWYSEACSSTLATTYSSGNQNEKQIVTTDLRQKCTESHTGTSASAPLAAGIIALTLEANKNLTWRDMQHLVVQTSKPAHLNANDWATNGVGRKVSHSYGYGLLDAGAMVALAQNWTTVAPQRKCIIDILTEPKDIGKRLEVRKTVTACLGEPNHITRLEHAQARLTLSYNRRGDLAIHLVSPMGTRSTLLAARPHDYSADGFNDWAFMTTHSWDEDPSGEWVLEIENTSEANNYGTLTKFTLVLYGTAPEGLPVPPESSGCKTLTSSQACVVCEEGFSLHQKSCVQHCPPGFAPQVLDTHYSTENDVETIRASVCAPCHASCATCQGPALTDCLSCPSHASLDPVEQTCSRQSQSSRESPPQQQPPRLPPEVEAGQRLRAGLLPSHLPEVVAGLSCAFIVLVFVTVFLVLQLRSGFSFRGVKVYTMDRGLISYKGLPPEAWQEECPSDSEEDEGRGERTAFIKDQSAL

For `CC(=O)N[C@@H](CCCNC(=N)N)C(=O)N[C@@H](C)C(=O)N[C@@H](CCCNC(=N)N)C(=O)N[C@@H](Cc1c[nH]c2ccccc12)C(=O)N[C@@H](CCCNC(=N)N)C(=O)N[C@@H](CCCCN)C(=O)N[C@@H](CCCCN)C(=O)N[C@@H](CCCNC(=N)N)C(=O)N[C@H](C(N)=O)[C@@H](C)O`, the inhibition constant Ki turned out to be 47 nM.
The value for `CSCC[C@H](NC(C)=O)C(=O)N[C@@H](C)C(=O)N[C@@H](CCCNC(=N)N)C(=O)N[C@@H](CCCNC(=N)N)C(=O)N[C@@H](CCCNC(=N)N)C(=O)N[C@@H](CCCCN)C(=O)N[C@@H](CCCCN)C(=O)N[C@@H](CCCNC(=N)N)C(=O)N[C@H](C(N)=O)[C@@H](C)O` was 12 nM.
`CC(=O)N[C@@H](CCCNC(=N)N)C(=O)N[C@@H](C)C(=O)N[C@@H](CCCNC(=N)N)C(=O)N[C@@H](CCC(N)=O)C(=O)N[C@@H](CCCNC(=N)N)C(=O)N[C@@H](CCCCN)C(=O)N[C@@H](CCCCN)C(=O)N[C@@H](CCCNC(=N)N)C(=O)N[C@H](C(N)=O)[C@@H](C)O`: the Ki was found to be 19 nM.
With `CC(=O)N[C@@H](CCCNC(=N)N)C(=O)N[C@@H](C)C(=O)N1CCC[C@H]1C(=O)N[C@@H](CCCNC(=N)N)C(=O)N[C@@H](CCCNC(=N)N)C(=O)N[C@@H](CCCCN)C(=O)N[C@@H](CCCCN)C(=O)N[C@@H](CCCNC(=N)N)C(=O)N[C@H](C(N)=O)[C@@H](C)O`, the inhibition constant (Ki) came out at 21 nM.
The value for `CC(=O)N[C@@H](CCCNC(=N)N)C(=O)N[C@@H](CO)C(=O)N[C@@H](CCCNC(=N)N)C(=O)N[C@@H](CCCNC(=N)N)C(=O)N[C@@H](CCCNC(=N)N)C(=O)N[C@@H](CCCCN)C(=O)N[C@@H](CCCCN)C(=O)N[C@@H](CCCNC(=N)N)C(=O)N[C@H](C(N)=O)[C@@H](C)O` was 15 nM.
As for `CC(=O)N[C@@H](CC(C)C)C(=O)N[C@@H](C)C(=O)N[C@@H](CCCNC(=N)N)C(=O)N[C@@H](CCCNC(=N)N)C(=O)N[C@@H](CCCNC(=N)N)C(=O)N[C@@H](CCCCN)C(=O)N[C@@H](CCCCN)C(=O)N[C@@H](CCCNC(=N)N)C(=O)N[C@H](C(N)=O)[C@@H](C)O`, the Ki amounted to 12 nM.
On to `CC[C@H](NC(=O)[C@H](CCCNC(=N)N)NC(=O)[C@H](C)NC(=O)[C@@H]1CCCN1C(C)=O)C(=O)N[C@@H](CCCNC(=N)N)C(=O)N[C@@H](CCCCN)C(=O)N[C@@H](CCCCN)C(=O)N[C@@H](CCCNC(=N)N)C(=O)N[C@H](C(N)=O)[C@@H](C)O`, for which the Ki amounted to 10 nM.
For the compound `CC(=O)N[C@@H](C)C(=O)N[C@@H](Cc1c[nH]c2ccccc12)C(=O)N[C@@H](CCCNC(=N)N)C(=O)N[C@@H](CCCNC(=N)N)C(=O)N[C@@H](CCCNC(=N)N)C(=O)N[C@@H](CCCCN)C(=O)N[C@@H](CCCCN)C(=O)N[C@@H](CCCNC(=N)N)C(=O)N[C@H](C(N)=O)[C@@H](C)O` (Ac-AWRRRKKRT-NH2), the Ki is 30 nM.
For `CC[C@H](C)[C@H](NC(C)=O)C(=O)N[C@@H](C)C(=O)N[C@@H](CCCNC(=N)N)C(=O)N[C@@H](CCCNC(=N)N)C(=O)N[C@@H](CCCNC(=N)N)C(=O)N[C@@H](CCCCN)C(=O)N[C@@H](CCCCN)C(=O)N[C@@H](CCCNC(=N)N)C(=O)N[C@H](C(N)=O)[C@@H](C)O`, the Ki came out at 11 nM.
`CC(=O)N[C@@H](CCCNC(=N)N)C(=O)N[C@@H](C)C(=O)N[C@@H](CCCNC(=N)N)C(=O)N[C@H](C(=O)N[C@@H](CCCNC(=N)N)C(=O)N[C@@H](CCCCN)C(=O)N[C@@H](CCCCN)C(=O)N[C@@H](CCCNC(=N)N)C(=O)N[C@H](C(N)=O)[C@@H](C)O)C(C)(C)C`: the Ki is 16 nM.
As to `CC[C@H](C)[C@H](NC(=O)[C@H](CCCNC(=N)N)NC(=O)[C@H](C)NC(=O)[C@H](CO)NC(C)=O)C(=O)N[C@@H](CCCNC(=N)N)C(=O)N[C@@H](CCCCN)C(=O)N[C@@H](CCCCN)C(=O)N[C@@H](CCCNC(=N)N)C(=O)N[C@H](C(N)=O)[C@@H](C)O` (Ac-SARIRKKRT-NH2), the Ki was 8 nM.
Turning to `CC(=O)N[C@H](CO)C(=O)N[C@@H](C)C(=O)N[C@@H](CCCNC(=N)N)C(=O)N[C@@H](CCCNC(=N)N)C(=O)N[C@@H](CCCNC(=N)N)C(=O)N[C@@H](CCCCN)C(=O)N[C@@H](CCCCN)C(=O)N[C@@H](CCCNC(=N)N)C(=O)N[C@H](C(N)=O)[C@@H](C)O`, the inhibition constant Ki came out at 11 nM.
Regarding `CC(=O)N[C@@H](CCCNC(=N)N)C(=O)N[C@@H](CCCNC(=N)N)C(=O)N[C@@H](CCCNC(=N)N)C(=O)N[C@@H](CCCNC(=N)N)C(=O)N[C@@H](CCCNC(=N)N)C(=O)N[C@@H](CCCCN)C(=O)N[C@@H](CCCCN)C(=O)N[C@@H](CCCNC(=N)N)C(=O)N[C@H](C(N)=O)[C@@H](C)O`, the inhibition constant Ki is 23 nM.
On to `CC(=O)N[C@@H](CCCNC(=N)N)C(=O)N[C@@H](C)C(=O)N[C@@H](Cc1c[nH]cn1)C(=O)N[C@@H](CCCNC(=N)N)C(=O)N[C@@H](CCCNC(=N)N)C(=O)N[C@@H](CCCCN)C(=O)N[C@@H](CCCCN)C(=O)N[C@@H](CCCNC(=N)N)C(=O)N[C@H](C(N)=O)[C@@H](C)O`, for which the inhibitory constant (Ki) was determined as 25 nM.
Take `CC[C@H](NC(=O)[C@H](CCCNC(=N)N)NC(=O)[C@H](C)NC(=O)CNC(C)=O)C(=O)N[C@@H](CCCNC(=N)N)C(=O)N[C@@H](CCCCN)C(=O)N[C@@H](CCCCN)C(=O)N[C@@H](CCCNC(=N)N)C(=O)N[C@H](C(N)=O)[C@@H](C)O` (Ac-GAR[Abu]RKKRT-NH2): the Ki turned out to be 10 nM.
In the case of `CC(=O)N[C@@H](CCCNC(=N)N)C(=O)N[C@@H](C)C(=O)N[C@@H](CCCNC(=N)N)C(=O)N[C@@H](Cc1ccc(O)cc1)C(=O)N[C@@H](CCCNC(=N)N)C(=O)N[C@@H](CCCCN)C(=O)N[C@@H](CCCCN)C(=O)N[C@@H](CCCNC(=N)N)C(=O)N[C@H](C(N)=O)[C@@H](C)O` it was 35 nM; in that of `CC(=O)N[C@@H](CC(=O)O)C(=O)N[C@@H](C)C(=O)N[C@@H](CCCNC(=N)N)C(=O)N[C@@H](CCCNC(=N)N)C(=O)N[C@@H](CCCNC(=N)N)C(=O)N[C@@H](CCCCN)C(=O)N[C@@H](CCCCN)C(=O)N[C@@H](CCCNC(=N)N)C(=O)N[C@H](C(N)=O)[C@@H](C)O`, 20 nM.
With `CC(=O)N[C@@H](CO)C(=O)N[C@@H](C)C(=O)N[C@@H](CCCNC(=N)N)C(=O)N[C@@H](CCCNC(=N)N)C(=O)N[C@@H](CCCNC(=N)N)C(=O)N[C@@H](CCCCN)C(=O)N[C@@H](CCCCN)C(=O)N[C@@H](CCCNC(=N)N)C(=O)N[C@H](C(N)=O)[C@@H](C)O`, the Ki came out at 11 nM.
For the compound `CC[C@H](C)[C@H](NC(=O)[C@H](CCCNC(=N)N)NC(=O)[C@H](C)NC(=O)[C@H](CCC(N)=O)NC(C)=O)C(=O)N[C@@H](CCCNC(=N)N)C(=O)N[C@@H](CCCCN)C(=O)N[C@@H](CCCCN)C(=O)N[C@@H](CCCNC(=N)N)C(=O)N[C@H](C(N)=O)[C@@H](C)O` (Ac-QARIRKKRT-NH2), the Ki turned out to be 9 nM.
In the case of `CC(=O)N1CCC[C@@H]1C(=O)N[C@@H](C)C(=O)N[C@@H](CCCNC(=N)N)C(=O)N[C@@H](CCCNC(=N)N)C(=O)N[C@@H](CCCNC(=N)N)C(=O)N[C@@H](CCCCN)C(=O)N[C@@H](CCCCN)C(=O)N[C@@H](CCCNC(=N)N)C(=O)N[C@H](C(N)=O)[C@@H](C)O` it was 13 nM; in that of `CC[C@H](NC(=O)[C@H](CCCNC(=N)N)NC(=O)[C@H](C)NC(=O)[C@H](CO)NC(C)=O)C(=O)N[C@@H](CCCNC(=N)N)C(=O)N[C@@H](CCCCN)C(=O)N[C@@H](CCCCN)C(=O)N[C@@H](CCCNC(=N)N)C(=O)N[C@H](C(N)=O)[C@@H](C)O`, 11 nM.
For `CCCC[C@H](NC(=O)[C@H](CCCNC(=N)N)NC(=O)[C@H](C)NC(=O)[C@H](CCCNC(=N)N)NC(C)=O)C(=O)N[C@@H](CCCNC(=N)N)C(=O)N[C@@H](CCCCN)C(=O)N[C@@H](CCCCN)C(=O)N[C@@H](CCCNC(=N)N)C(=O)N[C@H](C(N)=O)[C@@H](C)O`, the Ki was 19 nM.
In the case of `CC(=O)N[C@@H](CCCNC(=N)N)C(=O)N[C@@H](Cc1ccc(O)cc1)C(=O)N[C@@H](CCCNC(=N)N)C(=O)N[C@@H](CCCNC(=N)N)C(=O)N[C@@H](CCCNC(=N)N)C(=O)N[C@@H](CCCCN)C(=O)N[C@@H](CCCCN)C(=O)N[C@@H](CCCNC(=N)N)C(=O)N[C@H](C(N)=O)[C@@H](C)O` it was 24 nM.
In the case of `CSCC[C@H](NC(=O)[C@H](CCCNC(=N)N)NC(=O)[C@H](C)NC(=O)[C@H](CCCNC(=N)N)NC(C)=O)C(=O)N[C@@H](CCCNC(=N)N)C(=O)N[C@@H](CCCCN)C(=O)N[C@@H](CCCCN)C(=O)N[C@@H](CCCNC(=N)N)C(=O)N[C@H](C(N)=O)[C@@H](C)O`, the Ki was 16 nM.
Take `CC(=O)N[C@@H](CCCNC(=N)N)C(=O)N[C@@H](C)C(=O)N[C@@H](CCCNC(=N)N)C(=O)NC(C)(C)C(=O)N[C@@H](CCCNC(=N)N)C(=O)N[C@@H](CCCCN)C(=O)N[C@@H](CCCCN)C(=O)N[C@@H](CCCNC(=N)N)C(=O)N[C@H](C(N)=O)[C@@H](C)O`: the inhibitory constant (Ki) stood at 34 nM.
The value for `CC(=O)N[C@@H](CCCNC(=N)N)C(=O)N[C@@H](Cc1c[nH]c2ccccc12)C(=O)N[C@@H](CCCNC(=N)N)C(=O)N[C@@H](CCCNC(=N)N)C(=O)N[C@@H](CCCNC(=N)N)C(=O)N[C@@H](CCCCN)C(=O)N[C@@H](CCCCN)C(=O)N[C@@H](CCCNC(=N)N)C(=O)N[C@H](C(N)=O)[C@@H](C)O` was 29 nM.
Turning to `CC(=O)N[C@@H](CCCNC(=N)N)C(=O)N[C@@H](C)C(=O)N[C@@H](CC(N)=O)C(=O)N[C@@H](CCCNC(=N)N)C(=O)N[C@@H](CCCNC(=N)N)C(=O)N[C@@H](CCCCN)C(=O)N[C@@H](CCCCN)C(=O)N[C@@H](CCCNC(=N)N)C(=O)N[C@H](C(N)=O)[C@@H](C)O`, the Ki stood at 27 nM.
The value for `CC(=O)N[C@@H](CCCNC(=N)N)C(=O)N[C@@H](CC(=O)O)C(=O)N[C@@H](CCCNC(=N)N)C(=O)N[C@@H](CCCNC(=N)N)C(=O)N[C@@H](CCCNC(=N)N)C(=O)N[C@@H](CCCCN)C(=O)N[C@@H](CCCCN)C(=O)N[C@@H](CCCNC(=N)N)C(=O)N[C@H](C(N)=O)[C@@H](C)O` was 33 nM; that for `CC(=O)N[C@@H](CCCNC(=N)N)C(=O)N[C@@H](C)C(=O)N[C@@H](Cc1ccc(O)cc1)C(=O)N[C@@H](CCCNC(=N)N)C(=O)N[C@@H](CCCNC(=N)N)C(=O)N[C@@H](CCCCN)C(=O)N[C@@H](CCCCN)C(=O)N[C@@H](CCCNC(=N)N)C(=O)N[C@H](C(N)=O)[C@@H](C)O` was 48 nM.
